Laboratory results reported in ChEMBL document CHEMBL1129449 (J Med Chem, 1996).

What was measured:
D(1A) dopamine receptor = D(1A) dopamine receptor (Rattus norvegicus, UniProt P18901); experiment: Binding affinity at Dopamine receptor D1 in rat neostriatum by [3H]-SCH- 23390 displacement.; format: tissue-based, Striatum
In short: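 Tissue: sections of neostriatum from male Sprague–Dawley rats (250–300 g). Test substances dissolved in distilled water. Values are mean ± SEM of five to seven independent experiments, each run in triplicate.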

D(2) dopamine receptor = D(2) dopamine receptor (Rattus norvegicus, UniProt P61169); experiment: Binding affinity at Dopamine receptor D2 in rat neostriatum frozen sections by [3H]-spiperone displacement.
D(2) dopamine receptor, sequence (P61169 whole entry): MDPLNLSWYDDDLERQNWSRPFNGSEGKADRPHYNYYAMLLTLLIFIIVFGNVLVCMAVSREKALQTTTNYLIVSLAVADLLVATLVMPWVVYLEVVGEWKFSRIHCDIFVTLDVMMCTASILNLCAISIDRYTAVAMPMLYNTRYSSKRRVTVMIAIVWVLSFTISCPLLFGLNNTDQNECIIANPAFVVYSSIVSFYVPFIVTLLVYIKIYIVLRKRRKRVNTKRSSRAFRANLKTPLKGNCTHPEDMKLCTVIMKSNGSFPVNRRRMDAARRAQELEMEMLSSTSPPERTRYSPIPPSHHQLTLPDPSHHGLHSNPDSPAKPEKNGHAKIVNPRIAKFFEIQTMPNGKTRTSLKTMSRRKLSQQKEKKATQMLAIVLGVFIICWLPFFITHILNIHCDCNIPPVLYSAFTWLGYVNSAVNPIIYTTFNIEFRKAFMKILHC

D(1A) dopamine receptor, sequence (P18901 whole entry): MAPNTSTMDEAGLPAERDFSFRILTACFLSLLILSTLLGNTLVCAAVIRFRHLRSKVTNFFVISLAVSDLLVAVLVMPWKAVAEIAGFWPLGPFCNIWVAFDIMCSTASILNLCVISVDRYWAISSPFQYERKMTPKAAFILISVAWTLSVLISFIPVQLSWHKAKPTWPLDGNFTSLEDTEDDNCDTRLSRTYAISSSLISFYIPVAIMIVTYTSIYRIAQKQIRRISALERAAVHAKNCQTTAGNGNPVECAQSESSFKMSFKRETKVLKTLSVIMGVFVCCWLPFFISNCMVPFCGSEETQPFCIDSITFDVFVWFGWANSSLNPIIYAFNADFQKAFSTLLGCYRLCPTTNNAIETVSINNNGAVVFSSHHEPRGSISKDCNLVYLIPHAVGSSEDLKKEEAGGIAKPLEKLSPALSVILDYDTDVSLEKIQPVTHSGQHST

Row | Ki (D(1A) dopamine receptor) [nM] | Ki (D(2) dopamine receptor) [nM] | Structure (SMILES)
1 | 1.87 | > 1000 | N[C@@H]1Cc2cc(O)ccc2[C@H]1c1ccccc1 (stereo in doubt; (+)-14b)
2 | 26.4 | 0.84 | CCCN(CCC)[C@@H]1Cc2ccc(O)cc2[C@H]1c1ccccc1 (stereo in doubt; (-)-15a)
3 | > 1000 | > 1000 | CCCN(C)[C@@H]1Cc2cc(O)ccc2[C@H]1c1ccccc1 (stereo in doubt; (+)-17b)
4 | > 1000 | > 1000 | C=CCN(C)[C@@H]1Cc2cc(O)ccc2[C@H]1c1ccccc1 (stereo in doubt; (+)-16b)
5 | 18.7 | > 1000 | N[C@@H]1Cc2cc(O)ccc2[C@H]1c1ccccc1 (stereo in doubt; (-)-14b)
6 | 0.9 | 0.3 | CCCN(C)[C@@H]1Cc2ccc(O)cc2[C@H]1c1ccccc1 (stereo in doubt; (+)-17a)
7 | 0.79 | 0.43 | C=CCN(C)[C@@H]1Cc2ccc(O)cc2[C@H]1c1ccccc1 (stereo in doubt; (-)-16a)
8 | 28.5 | 51.5 | CCCN(CCC)[C@@H]1Cc2ccc(O)cc2[C@H]1c1ccccc1 (stereo in doubt; (+)-15a)
9 | 1.76 | > 1000 | CCCN(CCC)[C@@H]1Cc2cc(O)ccc2[C@H]1c1ccccc1 (stereo in doubt; (-)-15b)

The remaining lines, values behind:

Row | Structure (SMILES) | Ki (D(1A) dopamine receptor) [nM] | Ki (D(2) dopamine receptor) [nM]
10 | N[C@@H]1Cc2ccc(O)cc2[C@H]1c1ccccc1 (stereo in doubt; (-)-14a) | 34.5 | 0.89
11 | C[C@@]1(c2ccccc2)c2cc(O)c(O)cc2C[C@@]1(C)N | 5.5 | > 1000
12 | C=CCN(C)[C@@H]1Cc2cc(O)ccc2[C@H]1c1ccccc1 (stereo in doubt; (-)-16b) | > 1000 | > 1000
13 | C=CCN(C)[C@@H]1Cc2ccc(O)cc2[C@H]1c1ccccc1 (stereo in doubt; (+)-16a) | 3 | 37.5
14 | N[C@@H]1Cc2ccc(O)cc2[C@H]1c1ccccc1 (stereo in doubt; (+)-14a) | 2.5 | 0.59
15 | CCCN(CCC)[C@@H]1Cc2cc(O)ccc2[C@H]1c1ccccc1 (stereo in doubt; (+)-15b) | 1.4 | > 1000
16 | CCCN(C)[C@@H]1Cc2cc(O)ccc2[C@H]1c1ccccc1 (stereo in doubt; (-)-17b) | > 1000 | > 1000
17 | CCCN(C)[C@@H]1Cc2ccc(O)cc2[C@H]1c1ccccc1 (stereo in doubt; (-)-17a) | 0.88 | 0.34
